Experimental data reported in ChEMBL document CHEMBL3259728, “Design, synthesis and biological evaluation of some novel substituted quinazolines as antitumor agents” (2014).

Experiments:
Format in all cases: functional
[1] = Growth inhibition of human NCI-ADR-RES cells at 10 uM after 48 hrs by SRB assay; conditions: read-out: GI
Procedure, shortened: (§1)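 NCI-60 primary one-dose screen run at the US NCI, with human tumour lines from nine cancer types. Compound added once at 10^-5 M, followed by 48 h incubation. End point was sulforhodamine B protein staining read spectrophotometrically. Result given as percent growth of treated cells against untreated controls, reported as % growth inhibition.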

[2] = system: M14; test: Growth inhibition of human M14 cells at 10 uM after 48 hrs by SRB assay; conditions: M14, 48 h, read-out: GI; procedure, shortened: as §1
[3] = system: PC-3; test: Growth inhibition of human PC3 cells at 10 uM after 48 hrs by SRB assay; conditions: PC-3, 48 h, read-out: GI; procedure, shortened: as §1
[4] = system: 786-0; test: Growth inhibition of human 786-0 cells at 10 uM after 48 hrs by SRB assay; conditions: 786-0, 48 h, read-out: GI
Procedure, shortened: (§2)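 NCI primary one-dose screen. A single concentration of 10^-5 M was added to the cell culture, followed by 48 h incubation and an SRB protein-dye endpoint read spectrophotometrically. Results are growth percentage relative to untreated control cells, reported as % growth inhibition.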

[5] = system: DU-145; test: Growth inhibition of human DU145 cells at 10 uM after 48 hrs by SRB assay; conditions: DU-145, 48 h, read-out: GI; procedure, shortened: as §1
[6] = system: KM12; test: Growth inhibition of human KM12 cells at 10 uM after 48 hrs by SRB assay; conditions: KM12, 48 h, read-out: GI; procedure, shortened: as §1
[7] = Growth inhibition of human BT549 cells at 10 uM after 48 hrs by SRB assay; conditions: BT-549, 48 h, read-out: GI; procedure, shortened: as §2
[8] = system: A498; test: Growth inhibition of human A498 cells at 10 uM after 48 hrs by SRB assay; conditions: A498, 48 h, read-out: GI; procedure, shortened: as §2
[9] = Growth inhibition of human HCT15 cells at 10 uM after 48 hrs by SRB assay; conditions: HCT-15, 48 h, read-out: GI; procedure, shortened: as §1
[10] = Growth inhibition of human UACC257 cells at 10 uM after 48 hrs by SRB assay; conditions: UACC-257, 48 h, read-out: GI; procedure, shortened: as §1
[11] = system: SN12C; test: Growth inhibition of human SN12C cells at 10 uM after 48 hrs by SRB assay; conditions: read-out: GI; procedure, shortened: as §1
[12] = system: RPMI-8226; test: Growth inhibition of human RPMI8226 cells at 10 uM after 48 hrs by SRB assay; conditions: RPMI-8226, 48 h, read-out: GI; procedure, shortened: as §1
[13] = system: SK-OV-3; test: Growth inhibition of human SKOV3 cells at 10 uM after 48 hrs by SRB assay; conditions: SK-OV-3, 48 h, read-out: GI; procedure, shortened: as §1
[14] = system: SW-620; test: Growth inhibition of human SW620 cells at 10 uM after 48 hrs by SRB assay; conditions: SW-620, 48 h, read-out: GI; procedure, shortened: as §1
[15] = system: MCF7; test: Growth inhibition of human MCF7 cells at 10 uM after 48 hrs by SRB assay; conditions: MCF7, 48 h, read-out: GI; procedure, shortened: as §1
[16] = Growth inhibition of human RXF393 cells at 10 uM after 48 hrs by SRB assay; conditions: RXF 393, 48 h, read-out: GI; procedure, shortened: as §1
[17] = system: MDA-MB-468; test: Growth inhibition of human MDA-MB-468 cells assessed as cell growth at 10 uM after 48 hrs by SRB assay; conditions: MDA-MB-468, 48 h, read-out: GI; procedure, shortened: as §1
[18] = Growth inhibition of human OVCAR3 cells at 10 uM after 48 hrs by SRB assay; conditions: OVCAR-3, 48 h, read-out: GI; procedure, shortened: as §1
[19] = system: NCI-H522; test: Growth inhibition of human NCI-H522 cells at 10 uM after 48 hrs by SRB assay; conditions: NCI-H522, 48 h, read-out: GI; procedure, shortened: as §1
[20] = system: TK-10; test: Growth inhibition of human TK10 cells at 10 uM after 48 hrs by SRB assay; conditions: TK-10, 48 h, read-out: GI; procedure, shortened: as §1
[21] = system: SNB-19; test: Growth inhibition of human SNB19 cells at 10 uM after 48 hrs by SRB assay; conditions: SNB-19, 48 h, read-out: GI; procedure, shortened: as §1
[22] = Growth inhibition of human UACC62 cells at 10 uM after 48 hrs by SRB assay; conditions: UACC-62, 48 h, read-out: GI; procedure, shortened: as §1
[23] = system: NCI-H23; test: Growth inhibition of human NCI-H23 cells at 10 uM after 48 hrs by SRB assay; conditions: NCI-H23, 48 h, read-out: GI; procedure, shortened: as §1
[24] = system: U-251; test: Growth inhibition of human U251 cells at 10 uM after 48 hrs by SRB assay; conditions: U-251, 48 h, read-out: GI; procedure, shortened: as §1
[25] = Growth inhibition of human OVCAR5 cells at 10 uM after 48 hrs by SRB assay; conditions: OVCAR-5, 48 h, read-out: GI; procedure, shortened: as §1
[26] = system: SK-MEL-28; test: Growth inhibition of human SK-MEL-28 cells at 10 uM after 48 hrs by SRB assay; conditions: SK-MEL-28, 48 h, read-out: GI; procedure, shortened: as §1
[27] = system: Malme-3M; test: Growth inhibition of human MALME-3M cells at 10 uM after 48 hrs by SRB assay; conditions: read-out: GI; procedure, shortened: as §1
[28] = system: HT-29; test: Growth inhibition of human HT-29 cells at 10 uM after 48 hrs by SRB assay; conditions: HT-29, 48 h, read-out: GI; procedure, shortened: as §1
[29] = system: HCT-116; test: Growth inhibition of human HCT116 cells at 10 uM after 48 hrs by SRB assay; conditions: HCT-116, 48 h, read-out: GI; procedure, shortened: as §1
[30] = system: NCI-H322M; test: Growth inhibition of human NCI-H322M cells at 10 uM after 48 hrs by SRB assay; conditions: read-out: GI; procedure, shortened: as §1
[31] = system: SR; test: Growth inhibition of human SR cells at 10 uM after 48 hrs by SRB assay; conditions: read-out: GI; procedure, shortened: as §1
[32] = system: K562; test: Growth inhibition of human K562 cells at 10 uM after 48 hrs by SRB assay; conditions: K562, 48 h, read-out: GI; procedure, shortened: as §1
[33] = system: A549; test: Growth inhibition of human A549 cells at 10 uM after 48 hrs by SRB assay; conditions: A549, 48 h, read-out: GI; procedure, shortened: as §2
[34] = system: ACHN; test: Growth inhibition of human ACHN cells at 10 uM after 48 hrs by SRB assay; conditions: read-out: GI; procedure, shortened: as §2
[35] = system: MDA-MB-435; test: Growth inhibition of human MDA-MB-435 cells at 10 uM after 48 hrs by SRB assay; conditions: MDA-MB-435, 48 h, read-out: GI; procedure, shortened: as §1
[36] = system: SK-MEL-2; test: Growth inhibition of human SK-MEL-2 cells at 10 uM after 48 hrs by SRB assay; conditions: SK-MEL-2, 48 h, read-out: GI; procedure, shortened: as §1
[37] = system: SF-268; test: Growth inhibition of human SF268 cells at 10 uM after 48 hrs by SRB assay; conditions: SF-268, 48 h, read-out: GI; procedure, shortened: as §1
[38] = system: T47D; test: Growth inhibition of human T47D cells at 10 uM after 48 hrs by SRB assay; conditions: read-out: GI; procedure, shortened: as §1
[39] = Growth inhibition of human SF539 cells at 10 uM after 48 hrs by SRB assay; conditions: SF-539, 48 h, read-out: GI; procedure, shortened: as §1

## Cc1ccc(C(=O)Nc2ccc(Cl)cc2C(=O)NCc2ccccc2)cc1
[1]
  inhibition of growth at 10 µM: 28%
[2]
  inhibition of growth at 10 µM: 26%
[3]
  inhibition of growth at 10 µM: 24%
[4]
  inhibition of growth at 10 µM: < 10%
[5]
  inhibition of growth at 10 µM: < 10%
[6]
  inhibition of growth at 10 µM: 40%
[7]
  inhibition of growth at 10 µM: < 10%
[8]
  inhibition of growth at 10 µM: 21%
[9]
  inhibition of growth at 10 µM: 43%
[10]
  inhibition of growth at 10 µM: 15%
[11]
  inhibition of growth at 10 µM: < 10%
[12]
  inhibition of growth at 10 µM: 23%
[13]
  inhibition of growth at 10 µM: < 10%
[14]
  inhibition of growth at 10 µM: 42%
[15]
  inhibition of growth at 10 µM: 47%
[16]
  inhibition of growth at 10 µM: 13%
[17]
  inhibition of growth at 10 µM: 17%
[18]
  inhibition of growth at 10 µM: < 10%
[19]
  inhibition of growth at 10 µM: 47%
[20]
  inhibition of growth at 10 µM: < 10%
[21]
  inhibition of growth at 10 µM: < 10%
[22]
  inhibition of growth at 10 µM: 30%
[23]
  inhibition of growth at 10 µM: < 10%
[24]
  inhibition of growth at 10 µM: 19%
[25]
  inhibition of growth at 10 µM: < 10%
[26]
  inhibition of growth at 10 µM: 17%
[27]
  inhibition of growth at 10 µM: 12%
[28]
  inhibition of growth at 10 µM: 77%
[29]
  inhibition of growth at 10 µM: 11%
[30]
  inhibition of growth at 10 µM: < 10%
[31]
  inhibition of growth at 10 µM: 63%
[32]
  inhibition of growth at 10 µM: 70%
[33]
  inhibition of growth at 10 µM: 15%
[34]
  inhibition of growth at 10 µM: 14%
[35]
  inhibition of growth at 10 µM: 98%
[36]
  inhibition of growth at 10 µM: 49%
[37]
  inhibition of growth at 10 µM: < 10%
[38]
  inhibition of growth at 10 µM: < 10%
[39]
  inhibition of growth at 10 µM: 16%

## Cc1ccc(C(=O)Nc2ccc(Cl)cc2C(=O)Nc2ccccn2)cc1
[1]
  inhibition of growth at 10 µM: < 10%
[2]
  inhibition of growth at 10 µM: < 10%
[3]
  inhibition of growth at 10 µM: 23%
[4]
  inhibition of growth at 10 µM: < 10%
[5]
  inhibition of growth at 10 µM: 11%
[6]
  inhibition of growth at 10 µM: 11%
[7]
  inhibition of growth at 10 µM: < 10%
[8]
  inhibition of growth at 10 µM: 39%
[9]
  inhibition of growth at 10 µM: 14%
[10]
  inhibition of growth at 10 µM: < 10%
[11]
  inhibition of growth at 10 µM: < 10%
[12]
  inhibition of growth at 10 µM: 15%
[13]
  inhibition of growth at 10 µM: < 10%
[14]
  inhibition of growth at 10 µM: < 10%
[15]
  inhibition of growth at 10 µM: 19%
[16]
  inhibition of growth at 10 µM: < 10%
[17]
  inhibition of growth at 10 µM: 11%
[18]
  inhibition of growth at 10 µM: 12%
[19]
  inhibition of growth at 10 µM: 22%
[20]
  inhibition of growth at 10 µM: < 10%
[21]
  inhibition of growth at 10 µM: < 10%
[22]
  inhibition of growth at 10 µM: 16%
[23]
  inhibition of growth at 10 µM: < 10%
[24]
  inhibition of growth at 10 µM: < 10%
[25]
  inhibition of growth at 10 µM: < 10%
[26]
  inhibition of growth at 10 µM: < 10%
[27]
  inhibition of growth at 10 µM: < 10%
[28]
  inhibition of growth at 10 µM: 14%
[29]
  inhibition of growth at 10 µM: < 10%
[30]
  inhibition of growth at 10 µM: < 10%
[31]
  inhibition of growth at 10 µM: < 10%
[32]
  inhibition of growth at 10 µM: 35%
[33]
  inhibition of growth at 10 µM: 13%
[34]
  inhibition of growth at 10 µM: < 10%
[35]
  inhibition of growth at 10 µM: 19%
[36]
  inhibition of growth at 10 µM: < 10%
[37]
  inhibition of growth at 10 µM: 13%
[38]
  inhibition of growth at 10 µM: 20%
[39]
  inhibition of growth at 10 µM: 22%
